Here are results for 46 compounds from ChEMBL document CHEMBL4014301, “Design, synthesis and evaluation of 4-substituted anthra[2,1-c][1,2,5]thiadiazole-6,11-dione derivatives as novel non-camptothecin topoisomerase I inhibitors” (Bioorg Med Chem Lett, 2017).

One experiment has as its system A549. In words: Antiproliferative activity against human A549 cells after 72 hrs by MTT assay. The format is functional, cell-based. Particulars: Homo sapiens, A549, 72 h. (In general: Tetrazolium assays rely on reduction of a dye to a coloured formazan, in cell work by metabolically active cells.)
The test system of the next experiment is HCT-116. In words: Antiproliferative activity against human HCT116 cells after 72 hrs by MTT assay. The class given is functional, cell-based. As to conditions: Homo sapiens, HCT-116, 72 h.
Another experiment concerns ZR-75-30. Nature of the experiment: Antiproliferative activity against human ZR-7530 cells after 72 hrs by MTT assay. The format is functional, cell-based. As to conditions: Homo sapiens, ZR-75-30, 72 h.
Experiment [1] concerns the target T1, DNA topoisomerase 1 (Homo sapiens) (UniProt P11387).
T1 sequence (whole entry): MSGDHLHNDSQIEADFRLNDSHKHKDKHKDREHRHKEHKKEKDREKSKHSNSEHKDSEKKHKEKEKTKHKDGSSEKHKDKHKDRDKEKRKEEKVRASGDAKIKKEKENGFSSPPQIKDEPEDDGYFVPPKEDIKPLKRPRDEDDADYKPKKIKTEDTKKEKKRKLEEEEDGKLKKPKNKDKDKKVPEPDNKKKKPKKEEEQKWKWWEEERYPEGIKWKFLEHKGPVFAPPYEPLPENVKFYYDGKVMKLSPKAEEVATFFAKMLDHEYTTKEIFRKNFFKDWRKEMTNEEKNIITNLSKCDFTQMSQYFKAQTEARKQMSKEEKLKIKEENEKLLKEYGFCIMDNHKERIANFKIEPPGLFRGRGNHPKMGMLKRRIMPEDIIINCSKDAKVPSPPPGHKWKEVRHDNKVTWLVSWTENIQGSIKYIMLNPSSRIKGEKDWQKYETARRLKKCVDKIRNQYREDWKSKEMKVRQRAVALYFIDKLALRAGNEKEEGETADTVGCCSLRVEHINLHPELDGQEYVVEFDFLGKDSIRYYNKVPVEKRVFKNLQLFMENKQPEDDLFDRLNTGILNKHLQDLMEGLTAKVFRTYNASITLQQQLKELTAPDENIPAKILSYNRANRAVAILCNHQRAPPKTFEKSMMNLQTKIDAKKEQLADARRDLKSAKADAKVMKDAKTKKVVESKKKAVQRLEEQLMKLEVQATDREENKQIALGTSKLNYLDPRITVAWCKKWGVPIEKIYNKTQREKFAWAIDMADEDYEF
In words: Inhibition of DNA topoisomerase 1 (unknown origin) assessed as reduction in supercoiled pBR322 plasmid DNA relaxation at 100 uM after 15 mins by ethidium bromide staining based agarose gel electrophoresis. In short, it runs like this:
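Supercoiled pBR322 plasmid incubated with Top1, with or without compound at 1, 10 and 100 µM. Relaxation inhibition read from agarose gel bands.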

Active and inactive are the calls of the source. The rule behind the calls is not given here.

A word on the IC50: it is the concentration needed to halve the response being measured. Turning to `CCOc1cccc(S(=O)(=O)c2cc3c(c4nsnc24)C(=O)c2ccccc2C3=O)c1`, the IC50 in the experiment on A549, in the experiment on HCT-116 and with ZR-75-30 was more than 100 µM in each case.

Turning to `O=C1c2ccccc2C(=O)c2c1cc(S(=O)(=O)Cc1ccccc1Cl)c1nsnc21`, the values for the IC50 in the experiment on A549, in the experiment with HCT-116 and in the experiment on ZR-75-30 were more than 100 µM, 11 µM and more than 100 µM, respectively. Besides, the inhibition entry in experiment [1] is “Active”.

With `O=C1c2ccccc2C(=O)c2c1cc(S(=O)(=O)c1cccc(Cl)c1)c1nsnc21`, the IC50 in the experiment on A549, in the experiment on HCT-116 and with ZR-75-30 was more than 100 µM in each case.

With `O=C1c2ccccc2C(=O)c2c1cc(Sc1cccc(Cl)c1)c1nsnc21`, the IC50 with A549, in the experiment on HCT-116 and in the experiment with ZR-75-30 was more than 100 µM each time.

As to `CCOc1cccc(Sc2cc3c(c4nsnc24)C(=O)c2ccccc2C3=O)c1`, the concentration for half-maximal inhibition (IC50) in the experiment with A549, with HCT-116 and with ZR-75-30 was more than 50 µM throughout.

With `O=C1c2ccccc2C(=O)c2c1cc(Sc1ccc(Cl)cc1)c1nsnc21`, the IC50 in the experiment with A549, in the experiment on HCT-116 and with ZR-75-30 was more than 100 µM each time.

On to `COc1ccc(S(=O)(=O)c2cc3c(c4nsnc24)C(=O)c2ccccc2C3=O)cc1`, for which the IC50 in the experiment on A549, in the experiment on HCT-116 and in the experiment on ZR-75-30 was more than 50 µM each time.

`CC(C)c1ccc(S(=O)(=O)c2cc3c(c4nsnc24)C(=O)c2ccccc2C3=O)cc1`: the IC50 with A549 was more than 100 µM; in the experiment on HCT-116, 27 µM; with ZR-75-30 it was 83 µM.

As to `O=C1c2ccccc2C(=O)c2c1cc(S(=O)(=O)c1ccc(F)cc1)c1nsnc21`, the IC50 was more than 100 µM with A549, 23 µM with HCT-116 and 36 µM in the experiment with ZR-75-30.

On to `CC(C)c1ccc(Sc2cc3c(c4nsnc24)C(=O)c2ccccc2C3=O)cc1`, for which the IC50 in the experiment with A549, in the experiment on HCT-116 and in the experiment with ZR-75-30 was more than 100 µM each time.

In the case of `O=C1c2ccccc2C(=O)c2c1cc(Sc1nc3ccccc3s1)c1nsnc21`, the IC50 in the experiment with A549, in the experiment with HCT-116 and in the experiment with ZR-75-30 was more than 100 µM in each case.

For `CC(C)(C)c1ccc(Sc2cc3c(c4nsnc24)C(=O)c2ccccc2C3=O)cc1`, the IC50 in the experiment with A549, in the experiment on HCT-116 and in the experiment with ZR-75-30 was more than 100 µM throughout.

Consider `O=C1c2ccccc2C(=O)c2c1cc(NC1CCCCC1)c1nsnc21`, for which the figures for the IC50 with A549, with HCT-116 and in the experiment with ZR-75-30 were 3.8 µM, 5.1 µM and 4.1 µM, respectively.

In the case of `O=C1c2ccccc2C(=O)c2c1cc(NCc1ccccc1)c1nsnc21`, the IC50 with A549 was found to be 4 µM; with HCT-116, 1.9 µM; with ZR-75-30, 4.5 µM.

As to `O=C1c2ccccc2C(=O)c2c1cc(N1CCN(c3ccccn3)CC1)c1nsnc21`, the IC50 with A549, with HCT-116 and in the experiment on ZR-75-30 was more than 100 µM throughout.

On to `O=C1c2ccccc2C(=O)c2c1cc(SCc1ccccc1)c1nsnc21`, for which the IC50 in the experiment on A549, in the experiment on HCT-116 and in the experiment on ZR-75-30 was more than 100 µM throughout.

Regarding `O=C1c2ccccc2C(=O)c2c1cc(S(=O)(=O)c1ccccc1)c1nsnc21`, the IC50 in the experiment with A549 is more than 100 µM; with HCT-116 it was 35 µM; with ZR-75-30, more than 100 µM.

`CC(C)(C)OC(=O)N1CCN(c2cc3c(c4nsnc24)C(=O)c2ccccc2C3=O)CC1`: the IC50 with A549, with HCT-116 and with ZR-75-30 was more than 100 µM throughout.

Regarding `O=C1c2ccccc2C(=O)c2c1cc(NCc1cccnc1)c1nsnc21`, the half-inhibitory concentration (IC50) is more than 100 µM in the experiment on A549, 87 µM in the experiment on HCT-116 and 12 µM in the experiment with ZR-75-30.

In the case of `CCOc1ccc(Nc2cc3c(c4nsnc24)C(=O)c2ccccc2C3=O)cc1`, the results for the IC50 in the experiment on A549, in the experiment with HCT-116 and in the experiment with ZR-75-30 were more than 100 µM, 100 µM and 91 µM, respectively.

Take `O=C1c2ccccc2C(=O)c2c1cc(S(=O)(=O)Cc1ccccc1)c1nsnc21`: the IC50 in the experiment with A549 is more than 100 µM; with HCT-116, 68 µM; in the experiment on ZR-75-30 it was more than 100 µM.

Take `O=C1c2ccccc2C(=O)c2c1cc(Sc1ccc(F)cc1)c1nsnc21`: the IC50 in the experiment with A549 is more than 50 µM; in the experiment on HCT-116, 9.8 µM; with ZR-75-30, 20 µM.

As to `O=C1c2ccccc2C(=O)c2c1cc(Sc1ccccc1)c1nsnc21`, the IC50 in the experiment with A549, in the experiment with HCT-116 and with ZR-75-30 was more than 100 µM throughout.

With `CC[C@@]1(O)C(=O)OCc2c1cc1n(c2=O)Cc2cc3ccccc3nc2-1` [CAMPTOTHECIN], the IC50 in the experiment on HCT-116 came out at 0.12 µM; with ZR-75-30, 0.24 µM.

As for `O=C1c2ccccc2C(=O)c2c1cc(N1CCN(Cc3ccccc3)CC1)c1nsnc21`, the IC50 in the experiment with A549, with HCT-116 and in the experiment with ZR-75-30 was more than 100 µM each time.

Take `CC(C)(C)c1ccc(S(=O)(=O)c2cc3c(c4nsnc24)C(=O)c2ccccc2C3=O)cc1`: the IC50 with A549 is more than 50 µM; with HCT-116, 34 µM; with ZR-75-30, more than 50 µM.

With `O=C1c2ccccc2C(=O)c2c1cc(NCc1ccc(C(F)(F)F)cc1)c1nsnc21`, the IC50 was more than 100 µM with A549, 72 µM in the experiment on HCT-116 and 98 µM with ZR-75-30.

Take `O=C1c2ccccc2C(=O)c2c1cc(NCc1ccc(Cl)cc1)c1nsnc21`: the IC50 in the experiment with A549, in the experiment on HCT-116 and in the experiment on ZR-75-30 was more than 100 µM in each case.

As to `O=C1c2ccccc2C(=O)c2c1cc(S(=O)(=O)c1ccc(Cl)cc1)c1nsnc21`, the IC50 is more than 100 µM with A549, 15 µM in the experiment with HCT-116 and more than 100 µM in the experiment on ZR-75-30.

`CCCNc1cc2c(c3nsnc13)C(=O)c1ccccc1C2=O`: the IC50 in the experiment on A549, with HCT-116 and in the experiment with ZR-75-30 was more than 100 µM in each case.

Regarding `O=C1c2ccccc2C(=O)c2c1cc(N1CCCCC1)c1nsnc21`, the IC50 in the experiment with A549 is more than 100 µM; in the experiment with HCT-116, more than 100 µM; in the experiment on ZR-75-30 it was 8.1 µM.

As to `CCCCCCNc1cc2c(c3nsnc13)C(=O)c1ccccc1C2=O`, the figures for the IC50 with A549, in the experiment with HCT-116 and in the experiment on ZR-75-30 were more than 100 µM, 50 µM and 47 µM, respectively.

Regarding `O=C1c2ccccc2C(=O)c2c1cc(S(=O)(=O)c1ccc(Br)cc1)c1nsnc21`, the IC50 is 97 µM in the experiment with A549, 18 µM in the experiment on HCT-116 and 94 µM in the experiment with ZR-75-30.

On to `CCCCCCCCNc1cc2c(c3nsnc13)C(=O)c1ccccc1C2=O`, for which the IC50 in the experiment with A549 worked out at 31 µM; in the experiment on HCT-116, 54 µM; in the experiment on ZR-75-30, 22 µM.

With `Cc1cccc(S(=O)(=O)c2cc3c(c4nsnc24)C(=O)c2ccccc2C3=O)c1`, the IC50 was more than 100 µM in the experiment on A549, 78 µM with HCT-116 and more than 100 µM in the experiment with ZR-75-30.

With `O=C1c2ccccc2C(=O)c2c1cc(Sc1ccc(Br)cc1)c1nsnc21`, the IC50 in the experiment on A549, in the experiment with HCT-116 and in the experiment on ZR-75-30 was more than 100 µM throughout.

As to `Cc1ccc(Sc2cc3c(c4nsnc24)C(=O)c2ccccc2C3=O)cc1`, the IC50 in the experiment on A549 is more than 100 µM; with HCT-116, 26 µM; with ZR-75-30 it was 22 µM.

Regarding `Cc1cccc(Sc2cc3c(c4nsnc24)C(=O)c2ccccc2C3=O)c1`, the figures for the IC50 with A549, with HCT-116 and in the experiment with ZR-75-30 were more than 100 µM, 21 µM and 49 µM, respectively.

As to `O=C1c2ccccc2C(=O)c2c1cc(N1CCCC1)c1nsnc21`, the figures for the IC50 in the experiment on A549, in the experiment on HCT-116 and in the experiment on ZR-75-30 were more than 100 µM, 68 µM and 45 µM, respectively.

On to `O=C1c2ccccc2C(=O)c2c1cc(Sc1cccc(F)c1)c1nsnc21`, for which the IC50 in the experiment on A549, with HCT-116 and in the experiment with ZR-75-30 was more than 50 µM in each case.

Take `CCCCCCCNc1cc2c(c3nsnc13)C(=O)c1ccccc1C2=O`: the IC50 in the experiment on A549 came out at 44 µM; in the experiment with HCT-116, 34 µM; in the experiment on ZR-75-30 it was 12 µM.

For the compound `CCc1c2c(nc3ccc(OC(=O)N4CCC(N5CCCCC5)CC4)cc13)-c1cc3c(c(=O)n1C2)COC(=O)[C@]3(O)CC` [IRINOTECAN], the figures for the IC50 in the experiment with HCT-116 and in the experiment on ZR-75-30 were 6.3 µM and 18 µM, respectively.

For the compound `COc1ccc(Sc2cc3c(c4nsnc24)C(=O)c2ccccc2C3=O)cc1`, the IC50 in the experiment with A549, in the experiment on HCT-116 and in the experiment on ZR-75-30 was more than 100 µM in each case.

With `O=C1c2ccccc2C(=O)c2c1cc(S(=O)(=O)c1cccc(F)c1)c1nsnc21`, the IC50 in the experiment with A549 was more than 100 µM; in the experiment with HCT-116, 24 µM; in the experiment with ZR-75-30 it was more than 100 µM.

As for `O=C1c2ccccc2C(=O)c2c1cc(S(=O)(=O)c1nc3ccccc3s1)c1nsnc21`, the IC50 in the experiment on A549, with HCT-116 and in the experiment on ZR-75-30 was more than 100 µM throughout.

Take `CCC(C)Nc1cc2c(c3nsnc13)C(=O)c1ccccc1C2=O` (configuration not stated): the results for the IC50 with A549, with HCT-116 and in the experiment on ZR-75-30 were more than 100 µM, 58 µM and more than 100 µM, respectively.
